Experiments:
Assay type in all cases: toxicity, cell-based
Fibroblast [1] = assay: Multiplex assay against human fibroblast
How it was run: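 Cells were classed with CellPathfinder machine-learning gating, first as Hoechst high-intensity objects or normal cells, then (normal cells) as healthy, pyknosed or fragmented nuclei, and finally (pyknosed cells) as mitotic or apoptotic. Staining of live cells at seeding used Hoechst33342, BioTracker Green Microtubule Cytoskeleton Dye, MitoTracker Red and Annexin V Alexa Fluor 680, with imaging on a CQ1 microscope at 37°C and 5% CO2 after compound addition. Tubulin, mitochondrial-mass and membrane-permeability phenotypes are per cents of healthy-nucleus cells.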

U2OS = assay: Incucyte cell viability with U2OS; conditions: human, 10 µM, compound concentration 10 uM; note: filed as whole numbers so only -1 and 0 and 1 occur
Fibroblast [2] = assay: Incucyte cell viability with human fibroblast; conditions: 10 µM, compound concentration 10 uM; note: filed as whole numbers so only -1 and 0 and 1 occur
[3] = 24 h, 10 µM, compound concentration 10 uM, replicate 1
[4] = 24 h, 10 µM, compound concentration 10 uM, replicate 2
[5] = 48 h, 1 µM, compound concentration 1 uM, replicate 1
[6] = 48 h, 1 µM, compound concentration 1 uM, replicate 2
[7] = 48 h, 10 µM, compound concentration 10 uM, replicate 1
[8] = 48 h, 10 µM, compound concentration 10 uM, replicate 2
[9] = 0 h, replicate number 1, timepoint 0 hours
[10] = 12 h, replicate number 1, timepoint 12 hours
[11] = 18 h, replicate number 1, timepoint 18 hours
[12] = 24 h, replicate number 1, timepoint 24 hours

CN(c1cc(C(F)(F)F)nc(OCCC(=O)O)n1)c1cccc2c1CCC2
Population Mitotic Cells (%) (Fibroblast [1]; [3]): 43%
Population Normal (%) (Fibroblast [1]; [3]): 92%
Population Pyknosed Nuclei (%) (Fibroblast [1]; [3]): 25%
Population Tubulin-Different-Phenotype (%) (Fibroblast [1]; [3]): 34%
Total Cell Count (Fibroblast [1]; [3]): 198
Population Apoptotic (%) (Fibroblast [1]; [4]): 0%
Population Fragmented Nuclei (%) (Fibroblast [1]; [4]): 13%
Population Healthy Nuclei (%) (Fibroblast [1]; [4]): 81%
Population Hoechst High Intensity Objects (%) (Fibroblast [1]; [4]): 13%
Population Membrane Permeable-Phenotype (%) (Fibroblast [1]; [4]): 3%
Population Mitochondria Different-Phenotype (%) (Fibroblast [1]; [4]): 13%
Population Mitotic Cells (%) (Fibroblast [1]; [4]): 100%
Population Normal (%) (Fibroblast [1]; [4]): 86%
Population Pyknosed Nuclei (%) (Fibroblast [1]; [4]): 5%
Population Tubulin-Different-Phenotype (%) (Fibroblast [1]; [4]): 44%
Total Cell Count (Fibroblast [1]; [4]): 79
Population Apoptotic (%) (Fibroblast [1]; [5]): 51%
Population Fragmented Nuclei (%) (Fibroblast [1]; [5]): 35%
Population Healthy Nuclei (%) (Fibroblast [1]; [5]): 41%
Population Hoechst High Intensity Objects (%) (Fibroblast [1]; [5]): 20%
Population Membrane Permeable-Phenotype (%) (Fibroblast [1]; [5]): 32%
Population Mitochondria Different-Phenotype (%) (Fibroblast [1]; [5]): 2%
Population Mitotic Cells (%) (Fibroblast [1]; [5]): 48%
Population Normal (%) (Fibroblast [1]; [5]): 79%
Population Pyknosed Nuclei (%) (Fibroblast [1]; [5]): 23%
Population Tubulin-Different-Phenotype (%) (Fibroblast [1]; [5]): 38%
Total Cell Count (Fibroblast [1]; [5]): 147
Population Apoptotic (%) (Fibroblast [1]; [6]): 33%
Population Fragmented Nuclei (%) (Fibroblast [1]; [6]): 19%
Population Healthy Nuclei (%) (Fibroblast [1]; [6]): 76%
Population Hoechst High Intensity Objects (%) (Fibroblast [1]; [6]): 10%
Population Membrane Permeable-Phenotype (%) (Fibroblast [1]; [6]): 16%
Population Mitochondria Different-Phenotype (%) (Fibroblast [1]; [6]): 0%
Population Mitotic Cells (%) (Fibroblast [1]; [6]): 66%
Population Normal (%) (Fibroblast [1]; [6]): 90%
Population Pyknosed Nuclei (%) (Fibroblast [1]; [6]): 4%
Population Tubulin-Different-Phenotype (%) (Fibroblast [1]; [6]): 30%
Total Cell Count (Fibroblast [1]; [6]): 80
Population Apoptotic (%) (Fibroblast [1]; [7]): 54%
Population Fragmented Nuclei (%) (Fibroblast [1]; [7]): 25%
Population Healthy Nuclei (%) (Fibroblast [1]; [7]): 67%
Population Hoechst High Intensity Objects (%) (Fibroblast [1]; [7]): 14%
Population Membrane Permeable-Phenotype (%) (Fibroblast [1]; [7]): 14%
Population Mitochondria Different-Phenotype (%) (Fibroblast [1]; [7]): 3%
Population Mitotic Cells (%) (Fibroblast [1]; [7]): 45%
Population Normal (%) (Fibroblast [1]; [7]): 85%
Population Pyknosed Nuclei (%) (Fibroblast [1]; [7]): 7%
Population Tubulin-Different-Phenotype (%) (Fibroblast [1]; [7]): 19%
Total Cell Count (Fibroblast [1]; [7]): 175
Population Apoptotic (%) (Fibroblast [1]; [8]): 40%
Population Fragmented Nuclei (%) (Fibroblast [1]; [8]): 22%
Population Healthy Nuclei (%) (Fibroblast [1]; [8]): 73%
Population Hoechst High Intensity Objects (%) (Fibroblast [1]; [8]): 10%
Population Membrane Permeable-Phenotype (%) (Fibroblast [1]; [8]): 15%
Population Mitochondria Different-Phenotype (%) (Fibroblast [1]; [8]): 4%
Population Mitotic Cells (%) (Fibroblast [1]; [8]): 60%
Population Normal (%) (Fibroblast [1]; [8]): 89%
Population Pyknosed Nuclei (%) (Fibroblast [1]; [8]): 4%
Population Tubulin-Different-Phenotype (%) (Fibroblast [1]; [8]): 34%
Total Cell Count (Fibroblast [1]; [8]): 125
Growth Rate (U2OS; [9]): 0
Growth Rate (U2OS; 6 h, replicate number 2, timepoint 6 hours): 0
Growth Rate (U2OS; [10]): 0
Growth Rate (U2OS; [11]): 0
Growth Rate (U2OS; [12]): 0
Growth Rate (Fibroblast [2]; [9]): 1
Growth Rate (Fibroblast [2]; 0 h, replicate number 2, timepoint 0 hours): 0
Growth Rate (Fibroblast [2]; 6 h, replicate number 1, timepoint 6 hours): 0
Growth Rate (Fibroblast [2]; [10]): 1
Growth Rate (Fibroblast [2]; [11]): 0
Growth Rate (Fibroblast [2]; [12]): 0
Growth Rate (Fibroblast [2]; 24 h, replicate number 2, timepoint 24 hours): 1

From ChEMBL document CHEMBL4689842, “EUbOPEN Chemogenomics Library wave 1” (2021)
